# Test results published in ChEMBL document CHEMBL4118106 (J Med Chem, 2018).
# Calls of active or inactive are those of the source. The calls are words filed in the database; no cut-off is given here. Where a SMILES comes first, the peptide text is derived from it. Bridges are numbered along the chain shown (N, C = ends). [ ]: non-standard residue; d: D form. S5 = C=CCCC[C@](C)(N)C(=O)O
# Assays:
# [1] = Binding affinity to NHR peptide HR1P in pH 7.2 phosphate buffer assessed as formation of alpha-helical complex at 200 uM after 30 mins by N-PAGE analysis
# Procedure, shortened: (§1)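 Stapled peptide and HR1P, each 200 µM (in 50 mM PBS or ddH2O), were incubated together at 25 °C for 30 min. Samples in Tris-glycine native sample buffer were run on an 18% Tris-glycine gel (pH 8.3 buffer) at 120 V for 3 h at room temperature and stained with Coomassie blue R250.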
# [2] = Inhibition of EGFP-fused MERS-CoV spike protein mediated cell-cell fusion between viral protein expressing human 293T cells and human HuH7 target cells after 4 hrs by inverted fluorescence microscopic analysis; set-up: species or system Middle East respiratory syndrome-related coronavirus
# Procedure, shortened: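 Huh-7 target cells expressing DPP4 were seeded at 5 × 10^4/well and kept at 37 °C for 5 h. Inhibitors were added, then 293T effector cells co-expressing S protein and EGFP (1 × 10^4/well); 293T/EGFP-only cells served as negative control. After 4 h coculture at 37 °C, fused and unfused cells were counted by fluorescence microscopy.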
# [3] = Binding affinity to NHR peptide HR1P in pH 7.2 phosphate buffer assessed as formation of alpha-helical complex at 50 uM after 30 mins by CD spectroscopic method
# Procedure, shortened: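 Peptides were at 50 µM final in 50 mM PBS, pH 7.2. Equimolar HR1P/peptide mixtures were incubated at 25 °C for 30 min before CD scanning. α-Helicity was taken from [θ]222, where -33,000 deg cm2/dmol = 100% helix.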
# [4] = test system: Calu-3; assay: Cytotoxicity against human Calu3 cells at 100 uM after 48 hrs by CCK-8 assay; assay type: cell-based; settings: calu-3, 48 h
# Procedure, shortened: (§2)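 Cells (1 × 10^5 per well) were preincubated at 37 °C for 12 h, then given graded peptide concentrations. After 48 h at 37 °C, CCK-8 was added and absorbance at 450 nm was read 2 h later.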
# [5] = Binding affinity to NHR peptide HR1P in pH 7.2 phosphate buffer at 250 uM after 30 mins by sedimentation velocity analysis
# Procedure, shortened: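 HR1P/peptide mixtures at 250 µM in 50 mM PBS were incubated at 25 °C for 30 min. After an initial scan at 3000 rpm for 10 min, sedimentation velocity was run at 60,000 rpm, 280 nm, 20 °C, for 7 h. Weight-averaged molecular weights were obtained by fitting.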
# [6] = Binding affinity to NHR peptide HR1P in pH 7.2 phosphate buffer assessed as thermal unfolding transition at 50 uM after 30 mins by CD spectroscopic method
# Procedure, shortened: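 Equimolar HR1P/peptide mixtures, 50 µM final in 50 mM PBS pH 7.2, were preincubated at 25 °C for 30 min. Thermal denaturation was followed by CD at 222 nm over a 10–90 °C gradient at 2 °C/min.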
# [7] = Binding affinity to NHR peptide HR1P in pH 7.2 phosphate buffer at 200 uM after 30 mins by N-PAGE analysis; procedure, shortened: as §1
# [8] = (§3) Inhibition of MERS-CoV spike protein mediated cell-cell fusion between viral protein expressing human 293T cells and human HuH7 target cells assessed as decrease in pseudovirus infection preincubated with virus for 1 hr followed by HuH7 cells addition measured after 48 hrs by luciferase reporter gene assay; set-up: species or system Middle East respiratory syndrome-related coronavirus; settings: Middle East respiratory syndrome-related coronavirus
# Procedure, shortened: (§4)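 Graded peptide concentrations were preincubated with luciferase-reporter pseudovirus bearing MERS-CoV S for 1 h at room temperature. The mixture was added to Huh-7 or Calu-3 cells, with medium refreshed at 12 h. After a further 48 h at 37 °C, luciferase was read. Values are from three independent experiments, mean ± SD.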
# [9] = as §3, with “human Calu3” for “human HuH7”; set-up: species or system Middle East respiratory syndrome-related coronavirus; settings: Middle East respiratory syndrome-related coronavirus; procedure, shortened: as §4
# [10] = Cytotoxicity against human HuH7 cells after 48 hrs by CCK-8 assay; assay type: cell-based, Huh-7; procedure, shortened: as §2
Structure (SMILES),Activity [1],EC50 [2] [nM],Activity [3],Activity [4],Activity [5],Tm [6] [°C],Activity [7],EC50 [8] [nM],EC50 [9] [nM],CC50 at 48 h [10] [µM]
CSCC[C@H](NC(=O)[C@H](CCC(=O)O)NC(=O)[C@H](Cc1ccc(O)cc1)NC(=O)[C@@H](NC(=O)[C@H](CC(C)C)NC(=O)[C@H](CC(=O)O)NC(=O)[C@H](CC(C)C)NC(C)=O)[C@@H](C)O)C(=O)N[C@@H](CC(C)C)C(=O)N[C@@H](CO)C(=O)N[C@@H](CC(C)C)C(=O)N[C@@]1(C)CCC/C=C/CCC[C@@](C)(C(=O)N[C@@H](C)C(=O)N[C@@H](CC(C)C)C(=O)N[C@@H](CC(N)=O)C(=O)N[C@@H](CCC(=O)O)C(=O)N[C@@H](CO)C(=O)N[C@@H](Cc2ccc(O)cc2)C(N)=O)NC(=O)[C@H](C(C)C)NC(=O)[C@H](C(C)C)NC(=O)[C@H](CCC(N)=O)NC1=O (Ac-LDLTYEMLSL[S5]QVV[S5]ALNESY-NH2; staple (E) 11-15),inactive,> 50000,inactive,–,–,–,–,–,–,–
CSCC[C@H](NC(=O)[C@H](CCC(=O)O)NC(=O)[C@H](Cc1ccc(O)cc1)NC(=O)[C@@H](NC(=O)[C@H](CC(C)C)NC(=O)[C@H](CC(=O)O)NC(=O)[C@H](CC(C)C)NC(C)=O)[C@@H](C)O)C(=O)N[C@@H](CC(C)C)C(=O)N[C@@H](CO)C(=O)N[C@@H](CC(C)C)C(=O)N[C@@H](CCC(N)=O)C(=O)N[C@@H](CCC(N)=O)C(=O)N[C@H](C(=O)N[C@H](C(=O)N[C@@H](CCCCN)C(=O)N[C@@]1(C)CCC/C=C\CCC[C@@](C)(C(=O)N[C@@H](Cc2ccc(O)cc2)C(N)=O)NC(=O)[C@H](CCC(=O)O)NC(=O)[C@H](CC(N)=O)NC(=O)[C@H](CC(C)C)NC1=O)C(C)C)C(C)C,–,330,45.6%,Non-Toxic,Active,76.4,Active,970,1580,> 100
